According to ChEMBL document CHEMBL1157006, “Cellular localization and allele-selective inhibition of mutant huntingtin protein by peptide nucleic acid oligomers containing the fluorescent nucleobase [bis-o-(aminoethoxy)phenyl]pyrrolocytosine” (Bioorg Med Chem Lett, 2009):

Assays:
[1] = Inhibition of huntingtin […] expression in human GM04281 cells with 17 CAG repeats within wild type allele by Western blotting; format: functional, cell-based; conditions: in the assay text read “69 CAG repeats within mutant allele” for “17 CAG repeats within wild type allele”
Summary of the method: (§1)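 Patient-derived GM04281 fibroblasts carrying both wild-type and mutant HTT alleles were exposed to PNA-peptide conjugates, at 1 µM or across a concentration series. Mutant and wild-type HTT protein were measured separately by western blot and expressed relative to untreated cells. Experiments were run in triplicate.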

[2] = Inhibition of huntingtin […] expression in human GM04281 cells with 69 CAG repeats within mutant allele by Western blotting; format: functional, cell-based; conditions: in the assay text read “17 CAG repeats within wild type allele” for “69 CAG repeats within mutant allele”; summary of the method: as §1
[3] = Ratio of IC50 for huntingtin […] expression in human GM04281 cells with 17 CAG repeats within wild type allele to huntingtin […] expression in human GM04281 cells with 69 CAG repeats within mutant allele; format: functional
[4] = Inhibition of huntingtin […] expression in human GM04281 cells with 69 CAG repeats within mutant allele at 0.2 to 2 uM by Western blotting; format: functional; summary of the method: as §1
[5] = Inhibition of huntingtin […] expression in human GM04281 cells with 17 CAG repeats within wild type allele at >1 uM by Western blotting; format: functional; conditions: in the assay text read “69 CAG repeats within mutant allele” for “17 CAG repeats within wild type allele”; summary of the method: as §1

Row | Compound | IC50 [1] [µM] | IC50 [2] [µM] | Ratio IC50 [3] | inhibition (INH) [4] [%] | inhibition (INH) [5] [%]
1 | Cc1cn(CC(=O)N(CCNC(=O)CN(CCNC(=O)CN(CCNC(=O)CN(CCNC(=O)CN(CCNC(=O)CN(CCNC(=O)CN(CCNC(=O)CN(CCNC(=O)CN(CCNC(=O)CN(CCNC(=O)CN(CCNC(=O)CN(CCN)C(=O)Cn2cnc3c(=O)[nH]c(N)nc32)C(=O)Cn2ccc(N)nc2=O)C(=O)Cn2cc(C)c(=O)[nH]c2=O)C(=O)Cn2cnc3c(=O)[nH]c(N)nc32)C(=O)Cn2ccc(N)nc2=O)C(=O)Cn2cc(C)c(=O)[nH]c2=O)C(=O)Cn2cnc3c(=O)[nH]c(N)nc32)C(=O)Cn2ccc(N)nc2=O)C(=O)Cn2cc(C)c(=O)[nH]c2=O)C(=O)Cn2cnc3c(=O)[nH]c(N)nc32)C(=O)Cn2ccc(N)nc2=O)CC(=O)NCCN(CC(N)=O)C(=O)Cn2cnc3c(=O)[nH]c(N)nc32)c(=O)[nH]c1=O | 0.47 | > 2 | >4 |  | 
2 | Cc1cn(CC(=O)N(CCNC(=O)CN(CCNC(=O)CN(CCNC(=O)CN(CCNC(=O)CN(CCNC(=O)CN(CCNC(=O)CN(CCNC(=O)CN(CCNC(=O)CN(CCNC(=O)CN(CCNC(=O)CN(CCNC(=O)CN(CCN)C(=O)Cn2cnc3c(=O)[nH]c(N)nc32)C(=O)Cn2cc3cc(-c4c(OCCN)cccc4OCCN)[nH]c3nc2=O)C(=O)Cn2cc(C)c(=O)[nH]c2=O)C(=O)Cn2cnc3c(=O)[nH]c(N)nc32)C(=O)Cn2cc3cc(-c4c(OCCN)cccc4OCCN)[nH]c3nc2=O)C(=O)Cn2cc(C)c(=O)[nH]c2=O)C(=O)Cn2cnc3c(=O)[nH]c(N)nc32)C(=O)Cn2cc3cc(-c4c(OCCN)cccc4OCCN)[nH]c3nc2=O)C(=O)Cn2cc(C)c(=O)[nH]c2=O)C(=O)Cn2cnc3c(=O)[nH]c(N)nc32)C(=O)Cn2ccc(N)nc2=O)CC(=O)NCCN(CC(N)=O)C(=O)Cn2cnc3c(=O)[nH]c(N)nc32)c(=O)[nH]c1=O | 0.97 | > 4 |  | <50 | >50
3 | Cc1cn(CC(=O)N(CCNC(=O)CN(CCNC(=O)CN(CCNC(=O)CN(CCNC(=O)CN(CCNC(=O)CN(CCNC(=O)CN(CCNC(=O)CN(CCNC(=O)CN(CCNC(=O)CN(CCNC(=O)CN(CCNC(=O)CN(CCN)C(=O)Cn2cnc3c(=O)[nH]c(N)nc32)C(=O)Cn2cc3cc(-c4c(OCCN)cccc4OCCN)[nH]c3nc2=O)C(=O)Cn2cc(C)c(=O)[nH]c2=O)C(=O)Cn2cnc3c(=O)[nH]c(N)nc32)C(=O)Cn2cc3cc(-c4c(OCCN)cccc4OCCN)[nH]c3nc2=O)C(=O)Cn2cc(C)c(=O)[nH]c2=O)C(=O)Cn2cnc3c(=O)[nH]c(N)nc32)C(=O)Cn2cc3cc(-c4c(OCCN)cccc4OCCN)[nH]c3nc2=O)C(=O)Cn2cc(C)c(=O)[nH]c2=O)C(=O)Cn2cnc3c(=O)[nH]c(N)nc32)C(=O)Cn2cc3cc(-c4c(OCCN)cccc4OCCN)[nH]c3nc2=O)CC(=O)NCCN(CC(N)=O)C(=O)Cn2cnc3c(=O)[nH]c(N)nc32)c(=O)[nH]c1=O | 2.6 | > 4 |  |  | 

Second part, led by results:

Row | IC50 [1] [µM] | IC50 [2] [µM] | Compound | Ratio IC50 [3] | inhibition (INH) [4] [%] | inhibition (INH) [5] [%]
4 | 0.54 | 1.68 | Cc1cn(CC(=O)N(CCNC(=O)CN(CCNC(=O)CN(CCNC(=O)CN(CCNC(=O)CN(CCNC(=O)CN(CCNC(=O)CN(CCNC(=O)CN(CCNC(=O)CN(CCNC(=O)CN(CCNC(=O)CN(CCNC(=O)CN(CCN)C(=O)Cn2cnc3c(=O)[nH]c(N)nc32)C(=O)Cn2cc3cc(-c4c(OCCN)cccc4OCCN)[nH]c3nc2=O)C(=O)Cn2cc(C)c(=O)[nH]c2=O)C(=O)Cn2cnc3c(=O)[nH]c(N)nc32)C(=O)Cn2ccc(N)nc2=O)C(=O)Cn2cc(C)c(=O)[nH]c2=O)C(=O)Cn2cnc3c(=O)[nH]c(N)nc32)C(=O)Cn2ccc(N)nc2=O)C(=O)Cn2cc(C)c(=O)[nH]c2=O)C(=O)Cn2cnc3c(=O)[nH]c(N)nc32)C(=O)Cn2ccc(N)nc2=O)CC(=O)NCCN(CC(N)=O)C(=O)Cn2cnc3c(=O)[nH]c(N)nc32)c(=O)[nH]c1=O |  |  | 
5 | 0.71 | 1.86 | Cc1cn(CC(=O)N(CCNC(=O)CN(CCNC(=O)CN(CCNC(=O)CN(CCNC(=O)CN(CCNC(=O)CN(CCNC(=O)CN(CCNC(=O)CN(CCNC(=O)CN(CCNC(=O)CN(CCNC(=O)CN(CCNC(=O)CN(CCN)C(=O)Cn2cnc3c(=O)[nH]c(N)nc32)C(=O)Cn2ccc(N)nc2=O)C(=O)Cn2cc(C)c(=O)[nH]c2=O)C(=O)Cn2cnc3c(=O)[nH]c(N)nc32)C(=O)Cn2ccc(N)nc2=O)C(=O)Cn2cc(C)c(=O)[nH]c2=O)C(=O)Cn2cnc3c(=O)[nH]c(N)nc32)C(=O)Cn2cc3cc(-c4c(OCCN)cccc4OCCN)[nH]c3nc2=O)C(=O)Cn2cc(C)c(=O)[nH]c2=O)C(=O)Cn2cnc3c(=O)[nH]c(N)nc32)C(=O)Cn2ccc(N)nc2=O)CC(=O)NCCN(CC(N)=O)C(=O)Cn2cnc3c(=O)[nH]c(N)nc32)c(=O)[nH]c1=O |  |  | 
6 | 0.58 | 1.3 | Cc1cn(CC(=O)N(CCNC(=O)CN(CCNC(=O)CN(CCNC(=O)CN(CCNC(=O)CN(CCNC(=O)CN(CCNC(=O)CN(CCNC(=O)CN(CCNC(=O)CN(CCNC(=O)CN(CCNC(=O)CN(CCNC(=O)CN(CCN)C(=O)Cn2cnc3c(=O)[nH]c(N)nc32)C(=O)Cn2cc3cc(-c4c(OCCN)cccc4OCCN)[nH]c3nc2=O)C(=O)Cn2cc(C)c(=O)[nH]c2=O)C(=O)Cn2cnc3c(=O)[nH]c(N)nc32)C(=O)Cn2ccc(N)nc2=O)C(=O)Cn2cc(C)c(=O)[nH]c2=O)C(=O)Cn2cnc3c(=O)[nH]c(N)nc32)C(=O)Cn2cc3cc(-c4c(OCCN)cccc4OCCN)[nH]c3nc2=O)C(=O)Cn2cc(C)c(=O)[nH]c2=O)C(=O)Cn2cnc3c(=O)[nH]c(N)nc32)C(=O)Cn2ccc(N)nc2=O)CC(=O)NCCN(CC(N)=O)C(=O)Cn2cnc3c(=O)[nH]c(N)nc32)c(=O)[nH]c1=O |  |  | 
